Screening data from PubChem BioAssay.
HIV Env fusion = HIV envelope-mediated fusion inhibition | HeLa-JRFL Env/CEM21 cell fusion, luciferase | inhibition, % at 12.3 µM | 1.1% of 360,000 active;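 active = mean replicate inhibition score of at least 50 and every replicate individually at or above 50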;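 also: 0% = plate neutral controls and 100% = maraviroc near 300 nM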
FGF22 binding = shifts melting point of recombinant human FGF22; recombinant FGF22 thermal shift, SYPRO orange fluorescence; percent of sucrose octasulfate shift, DMSO zero; activity (Tm shift, normalised), % at 9.99 µM; 1.5% of 340,000 active; AID 651658;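 active = mean Tm shift, scaled 0 neutral to 100 positive control, at about 1.3% or above, every replicate too, limit read from the data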
Cneo AK release = causes C. neoformans cell lysis | adenylate kinase release luminescence, 4 h; normalised: neutral wells 0, clomiphene wells 100 | lysis activity, % at 15 µM | 0.2% of 360,000 active | AID 651654;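 active = mean lysis activity across replicates of at least 80%, whatever share of replicates individually reach that level; inactive = mean lysis activity below 80%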
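Test system: log-phase Cryptococcus neoformans yeast cells. Input: 5 × 10^6 yeast cells/mL. Medium: fresh YPD growth medium. Doses: single dose. Incubation: static 4 h at 37 °C with compound, 1 h detection. Measured by: luminescent adenylate kinase detection reagent. Read-out: signal increase indicating cell lysis. Benchmarks: Clomiphene.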
ERAP1 inh = blocks human ERAP1 aminopeptidase activity; Q9NZ08; recombinant ERAP1, Leu-AMC fluorescence, 60 min; inhibition, % at 10.7 µM; 0.15% of 340,000 active; AID 652197;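 active = mean replicate inhibition of at least 30%, or all replicates individually reaching that 30% level; inactive = mean below 30% and not every replicate reaching it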;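 also: 0% = neutral control wells and 100% = L-leucinethiol positive control wells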
Target sequence (Q9NZ08 whole entry, looked up): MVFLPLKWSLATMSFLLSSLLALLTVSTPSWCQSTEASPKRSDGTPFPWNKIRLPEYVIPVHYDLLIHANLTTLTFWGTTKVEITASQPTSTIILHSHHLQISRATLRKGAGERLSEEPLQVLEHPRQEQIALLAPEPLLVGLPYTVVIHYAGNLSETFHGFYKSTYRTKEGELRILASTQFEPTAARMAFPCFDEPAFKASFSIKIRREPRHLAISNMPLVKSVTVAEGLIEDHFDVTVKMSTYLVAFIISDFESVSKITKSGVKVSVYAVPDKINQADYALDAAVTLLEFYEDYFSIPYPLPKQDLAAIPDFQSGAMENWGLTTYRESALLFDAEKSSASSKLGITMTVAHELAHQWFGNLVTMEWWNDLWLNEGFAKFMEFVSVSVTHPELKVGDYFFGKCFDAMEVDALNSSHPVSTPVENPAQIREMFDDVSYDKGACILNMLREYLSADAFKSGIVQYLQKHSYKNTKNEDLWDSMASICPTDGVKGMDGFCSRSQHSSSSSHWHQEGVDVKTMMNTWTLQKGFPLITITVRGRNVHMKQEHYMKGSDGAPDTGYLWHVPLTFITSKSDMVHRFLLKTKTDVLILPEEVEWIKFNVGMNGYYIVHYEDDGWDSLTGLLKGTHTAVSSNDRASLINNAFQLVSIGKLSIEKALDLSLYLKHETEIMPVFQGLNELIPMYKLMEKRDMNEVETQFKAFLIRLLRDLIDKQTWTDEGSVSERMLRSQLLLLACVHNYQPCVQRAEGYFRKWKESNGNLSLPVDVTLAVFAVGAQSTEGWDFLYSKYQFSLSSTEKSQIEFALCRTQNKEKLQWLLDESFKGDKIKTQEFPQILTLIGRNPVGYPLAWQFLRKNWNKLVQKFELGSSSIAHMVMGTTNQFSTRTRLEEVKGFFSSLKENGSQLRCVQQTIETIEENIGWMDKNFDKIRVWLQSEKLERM
PGC1a acetyl inh = lowers PGC1a acetylation signal in U2OS cells. AlphaScreen anti-acetyl-lysine; with virally co-expressed GCN5 acetyltransferase. inhibition, % at 15.6 µM. 0.17% of 350,000 active. AID 651687;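 active = every replicate shows inhibition of at least 40%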;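 also: 0% = neutral control wells and 100% = positive control wells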
rRNA inh HTS = selective bacterial rRNA inhibition in E. coli; E. coli WT GFP vs humanized-ribosome RFP mutants, fluorescence, 24 h; stronger effect = lower value; DMSO median 0, no signal -100; GFP signal change (wild-type ribosome), % (concentration not given with the values); 1.6% of 350,000 active;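 active = significant combined selectivity score with lowered wild-type GFP, culture density cut under 30%, mutant RFP and density less affected; inactive = any of these conditions unmet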
* = called active by the depositor; [ ] = remark or other dose. Shown are actives, neighbours in structure and some others; about 3.5% of the full set was active somewhere.

For O=C(Cc1ccccc1)NCC1CCCO1 (stereo not given) the results were HIV Env fusion -2.6, Cneo AK release 0.3 and PGC1a acetyl inh 3.0.
`O=C(CSC1=NNC(c2ccccn2)S1)Nc1ccccc1` (stereo not given) gave HIV Env fusion 31.0, FGF22 binding -0.1, Cneo AK release -0.5, PGC1a acetyl inh 1.0 and rRNA inh HTS -19.4*.
For CC(Sc1ccsc1[N+](=O)[O-])C(=O)NCc1ccccc1 (stereo not given) the results were HIV Env fusion 15.8, FGF22 binding 43.2*, ERAP1 inh 1.1 and rRNA inh HTS -40.4.
Screening CCOC(=O)C1(Cc2ccccc2C)CCCN(C(=O)c2ccnn2C)C1 (stereo not given) returned HIV Env fusion -5.1, Cneo AK release 1.3, ERAP1 inh 0.6, PGC1a acetyl inh 0.4 and rRNA inh HTS -1.7.
O=C(O)CC(CC(=O)Nc1ccc(C(=O)O)cc1)c1ccccc1 (stereo not given) was read as HIV Env fusion -12.5, FGF22 binding -0.3, Cneo AK release 0.7, ERAP1 inh -2.1, PGC1a acetyl inh 0.8 and rRNA inh HTS 11.6.
Screening Cc1ccc(S(=O)(=O)Nc2ccc3c(c2)CC(=O)N([C@@H](C)CO)C[C@@H](C)[C@H](CN(C)Cc2ccc(Oc4ccccc4)cc2)O3)cc1 returned HIV Env fusion 72.9*[16.7 µM], FGF22 binding 0.0, Cneo AK release -2.6, ERAP1 inh 1.3, PGC1a acetyl inh -10.5 and rRNA inh HTS 3.2.
Screening O=C(CSc1ncn[nH]1)N/N=C/c1ccc(Br)cc1 returned HIV Env fusion -1.5, FGF22 binding -0.4, Cneo AK release -0.3, ERAP1 inh -2.1, PGC1a acetyl inh -5.5 and rRNA inh HTS 4.2.
Screening COc1ccccc1-c1ccc2c(c1)C(C)(Cc1cccc(C#N)c1)C(=O)N2 (stereo not given) returned HIV Env fusion 101.4*, FGF22 binding -0.2, Cneo AK release 1.3, ERAP1 inh 2.8, PGC1a acetyl inh -13.3 and rRNA inh HTS -33.6.
Screening Cc1[nH]c(=O)c(C(=O)/C=C/c2ccccc2F)c2c1CCCC2 returned FGF22 binding 0.0, Cneo AK release -3.5, ERAP1 inh 0.1, PGC1a acetyl inh 40.7 and rRNA inh HTS -18.4*.
Screening CC(C)NC(=O)N(C)C[C@@H]1OCc2ccccc2-c2ccccc2C(=O)N([C@@H](C)CO)C[C@@H]1C returned FGF22 binding 0.0, Cneo AK release -1.8, ERAP1 inh -0.9, PGC1a acetyl inh 0.8 and rRNA inh HTS 0.8.
For CCc1ccc(N(C(=O)c2snc(C(N)=O)c2N)C(C(=O)NC2CCCC2)c2ccco2)cc1 (stereo not given) the results were HIV Env fusion 55.9*, FGF22 binding -0.1, Cneo AK release -1.7, ERAP1 inh 0.6 and rRNA inh HTS 2.9.
`O=C(Cc1noc2ccccc12)Nc1ccc(Cl)cc1` gave FGF22 binding 0.2, Cneo AK release -2.3, ERAP1 inh -3.5, PGC1a acetyl inh 0.1 and rRNA inh HTS 8.3.
N#Cc1cccc(-c2ccc3c(c2)[C@@H]2[C@@H](CCN2C(=O)c2ccccc2F)[C@H](CO)N3)c1 was read as FGF22 binding -0.2, Cneo AK release -2.9, ERAP1 inh -0.5, PGC1a acetyl inh -0.1 and rRNA inh HTS -23.3.
Screening C[C@H]1CCCCO[C@@H](CN(C)C(=O)Nc2ccc3c(c2)OCO3)[C@@H](C)CN([C@@H](C)CO)C(=O)c2cc(NC(=O)CCC(F)(F)F)ccc2O1 returned HIV Env fusion 12.3[16.7 µM], FGF22 binding 0.1, Cneo AK release -0.7, ERAP1 inh 3.6, PGC1a acetyl inh 0.1 and rRNA inh HTS 0.7.
CCNc1ccc(C(=O)OCC(=O)N(Cc2ccccc2)C(C)(C)C)cc1[N+](=O)[O-] was read as HIV Env fusion -27.3, FGF22 binding 43.0*, ERAP1 inh -1.2 and PGC1a acetyl inh -2.3.
CCNC(=S)N1CCc2cc(OC)c(OC)cc2C1COc1ccc(F)cc1 (stereo not given) was read as HIV Env fusion -0.6, FGF22 binding 0.5, Cneo AK release -3.9, ERAP1 inh -0.4, PGC1a acetyl inh 1.6 and rRNA inh HTS -30.7*.
Screening CCc1ccc(OCC(=O)OC2CCS(=O)(=O)C2)cc1 (stereo not given) returned FGF22 binding 0.1, Cneo AK release -1.6, ERAP1 inh 1.7, PGC1a acetyl inh -12.3 and rRNA inh HTS 2.9.
Screening COc1ccccc1NS(=O)(=O)c1cc(NC(=O)c2ccc(=O)[nH]c2)ccc1N1CCOCC1 returned HIV Env fusion -16.9, FGF22 binding 0.0 and ERAP1 inh 4.2.
Screening Cc1ccccc1NC(=O)CSC1=C(C#N)C(c2ccsc2)CC(=O)N1 (stereo not given) returned Cneo AK release 3.9 and PGC1a acetyl inh -15.1.
For CN1CCN(c2ccc(CNC(=O)C3Cc4c(-c5ccc(Cl)cc5)ccnc4O3)cc2)CC1 (stereo not given) the results were FGF22 binding 43.0*, Cneo AK release 2.8, ERAP1 inh 4.1 and rRNA inh HTS -25.0.
Cc1ccc2nc(-c3ccc(NC(=S)NC4CC(C)(C)NC(C)(C)C4)cc3)sc2c1 was read as HIV Env fusion -106.2, FGF22 binding 43.1*, Cneo AK release -11.4, ERAP1 inh 7.2, PGC1a acetyl inh -4.6 and rRNA inh HTS -37.0.
Cc1ccsc1/C=N/Nc1nc2ccccc2[nH]1 was read as HIV Env fusion -115.6, FGF22 binding 41.4, Cneo AK release -2.0, ERAP1 inh -13.6, PGC1a acetyl inh 3.5 and rRNA inh HTS -62.0.
`NC(N)=NC(N)=Nc1ccc2ccccc2c1` gave HIV Env fusion 0.6, FGF22 binding 43.9*, Cneo AK release -1.6, ERAP1 inh -4.7, PGC1a acetyl inh -1.9 and rRNA inh HTS 14.3.
For COc1cc(C2C(C(C)=O)=C(O)C(=O)N2c2ccc(C)cc2)ccc1O (stereo not given) the results were Cneo AK release -1.3 and PGC1a acetyl inh -1.5.
Screening Cc1cccc(NC(=O)CN2C(=O)CSC2=O)c1 returned HIV Env fusion -31.0, FGF22 binding -0.4, ERAP1 inh 3.6 and rRNA inh HTS 14.2.
Cc1nn(C)c2ncc(C(=O)c3ccccc3O)cc12 was read as HIV Env fusion 7.4, FGF22 binding -0.1, Cneo AK release -1.5, ERAP1 inh 0.7, PGC1a acetyl inh 4.8 and rRNA inh HTS -1.1.
`O=C(Cn1c(=O)n(Cc2ccco2)c(=O)c2c3c(sc21)CCCCC3)c1ccccc1` gave FGF22 binding 0.1, Cneo AK release -2.2, ERAP1 inh 3.7, PGC1a acetyl inh 1.9 and rRNA inh HTS -19.4*.
O=C(Nc1cccnc1)c1ccc(CSc2ccccc2)cc1 was read as HIV Env fusion -12.1, FGF22 binding 0.1, ERAP1 inh 0.9 and rRNA inh HTS -2.6.
Screening Cc1ccc(SCC(=O)NCC2CCCO2)cc1 (stereo not given) returned HIV Env fusion -1.9, FGF22 binding 43.2*, ERAP1 inh -1.4 and rRNA inh HTS 8.7.
